From article PMC8419023 (Structure (London, England : 1993), 2021)
Each block holds one substance with its values, some of them ahead of it. No end group written: not given here.

Assays:
cyclin A = experiment: GST pull down, cyclin A in isolation; format: binding, human; settings: HEPES pH 7.5; 1 h, 4°C; SDS-PAGE; two experiments; Figure 1C
Outline: (§1)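 Bacterially expressed proteins: CDK2 (1–298) as a GST fusion, cyclin A (1–432 or 173–432) as a 6XHis fusion. […] Incubated 1 h at 4 °C with mild agitation, washed three times in binding buffer, and bound material analysed by SDS-PAGE; repeated 2–3 times.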

CDK2 = experiment: GST pull down, CDK2 in isolation; format: binding, human; settings: HEPES pH 7.5; 1 h, 4°C; SDS-PAGE; two experiments; Figure 1C
CDK2-cyclin A [1] = target: CDK2-cyclin A (Homo sapiens, UniProt P20248+P24941); experiment: GST pull down, CDK2-cyclin A; format: binding; settings: 1 h, 4°C, SDS-PAGE, two experiments; for binding of GST-tagged Skp2 N-terminal fragments to CDK2-cyclin A^1−432: GST pull-down, Figure 4B; for binding of N-terminal deletions to GST:CDK2-cyclin A: GST CDK2-cyclin A^173−432 with Skp1-Skp2 deletions, Figure 1D
Outline: as §1

[2] = target: CDK2-cyclin A (Surface 2, hydrophobic patch); experiment: Fluorescence polarization displacement of FITC-p27^27−36 from CDK2-cyclin A; format: binding, human; settings: 25 nM FITC-p27^27−36, CDK2-cyclin A 6.25 μM, HEPES pH 7.5, 30 min, N=4
CDK2-cyclin A^173−432 = experiment: Protein kinase assay, Bora^1−224 phosphorylation by CDK2-cyclin A; format: biochemical, human; settings: 3 nM CDK2-cyclin A, 30°C, 30 min, Figure 7A
CDK2-cyclin A [3] = settings: ref Ji et al., 2006; cited from earlier work

Substance: GST-Skp2^1−424: GST-tagged full-length Skp2
pull down of cyclin A in isolation (cyclin A): could also pull down cyclin A in isolation
pull down of CDK2 in isolation (CDK2): not CDK2 in isolation

Substance: Skp2^Δ1−16: Skp2 with residues 1 to 16 deleted
binding of N-terminal deletions to GST:CDK2-cyclin A (CDK2-cyclin A [1]): had no effect on CDK2-cyclin A binding

Substance: Skp2^Δ1−28: Skp2 with residues 1 to 28 deleted
binding of N-terminal deletions to GST:CDK2-cyclin A (CDK2-cyclin A [1]): caused a decrease in CDK2-cyclin A binding

Substance: p21: CDK inhibitor p21
competition with the N-terminus of Skp2 (CDK2-cyclin A [3]): compete with the N-terminus of Skp2 for binding to CDK2-cyclin A

The next lines start with results.

binding of GST-tagged Skp2 N-terminal fragments to CDK2-cyclin A^1−432 (CDK2-cyclin A [1]): did abolish binding
Substance: Skp2^28−43: GST-tagged Skp2 fragment 28–43 (KTSELLSGMGVSALEK; also: GST-tagged (end not given here))

binding of GST-tagged Skp2 N-terminal fragments to CDK2-cyclin A^1−432 (CDK2-cyclin A [1]): A major loss of binding to CDK2-cyclin A
Substance: Skp2^1−29: GST-tagged Skp2 fragment 1–29 (MHRKHLQEIPDLSSNVATSFTWGWDSSKT; also: GST-tagged (end not given here))

IC50 ([2]; Figure 3E): 5.3 µM
IC50 ([2]; Figure 4F): 5.8 µM
concentration for complete inhibition of Bora phosphorylation (CDK2-cyclin A^173−432; 10 μM Bora^1–224, 0.75 mM ATP [γ−^32P], pH 7.5, phosphoimager): 10 µM
Substance: Skp2^1−424: full-length Skp2 in complex with Skp1
inhibition of phosphorylation of RxL containing substrate (in words) (CDK2-cyclin A^173−432; Bora^1–224): completely inhibit Bora phosphorylation in vitro in a manner dependent on its N-terminus

binding of GST-tagged Skp2 N-terminal fragments to CDK2-cyclin A^1−432 (CDK2-cyclin A [1]): did not affect binding to CDK2-cyclin A
Substance: Skp2^17−43: GST-tagged Skp2 fragment 17–43 (ATSFTWGWDSSKTSELLSGMGVSALEK; also: GST-tagged (end not given here))
